Results reported in ChEMBL document CHEMBL5257059, “Pyridine-Based 1,2,4-Triazolo-Tethered Indole Conjugates Potentially Affecting TNKS and PI3K in Colorectal Cancer” (ACS Med Chem Lett, 2023).
The source made the active and inactive calls. The rule behind the calls is not given here.

Key:
HT-29 [1] = experiment: Induction of cell cycle arrest in human HT-29 cells assessed as accumulation of cells at G0/G1 phase at 4 uM incubated for 24 hrs by RNase/PI staining based flow cytometry analysis (reference value: 50.206%); format: functional
HT-29 [2] = experiment: Induction of cell cycle arrest in human HT-29 cells assessed as accumulation of cells at S phase at 4 uM incubated for 24 hrs by RNase/PI staining based flow cytometry analysis (reference value: 17.934 %); format: functional
HT-29 [3] = experiment: Downregulation of TAB-182 protein expression in human HT-29 cells at 4 uM by immunostaining based confocal microscopic analysis; format: functional, cell-based
HT-29 [4] = experiment: Inhibition of AXIN-2 protein expression in human HT-29 cells at 4 uM incubated for 72 hrs by Western blot analysis; format: functional, cell-based
HT-29 [5] = experiment: Inhibition of beta-actin protein expression in human HT-29 cells at 4 uM incubated for 72 hrs by Western blot analysis; format: functional, cell-based
HT-29 [6] = experiment: Inhibition of TAB-182 protein expression in human HT-29 cells at 4 uM incubated for 72 hrs by Western blot analysis; format: functional, cell-based
HT-29 [7] = experiment: Inhibition of AKT protein expression in human HT-29 cells at 4 uM incubated for 72 hrs by Western blot analysis; format: functional, cell-based
HT-29 [8] = experiment: Induction of cell cycle arrest in human HT-29 cells assessed as accumulation of cells at G0/G1 phase at 1 uM incubated for 24 hrs by RNase/PI staining based flow cytometry analysis (reference value: 50.206%); format: functional
HT-29 [9] = experiment: Induction of mitochondrial damage in human HT-29 cells assessed as increase in monomer formation at 1 uM incubated for 24 hrs by JC-1 staining based flow cytometry analysis; format: functional, cell-based
How it was run: (§1)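 HT-29 cells exposed 24 h to test agent at 1, 2 or 4 μM, then stained with JC-1. Flow cytometry scored the % of cells in JC-1 aggregate versus monomer populations. Treated groups were compared with untreated control by two-way ANOVA with Tukey's post hoc test.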

HT-29 [10] = experiment: Induction of apoptosis in human HT29 cells assessed as increase in early apoptotic cells at 1 uM incubated for 24 hrs by annexin V/PI staining based flow cytometry analysis; format: functional, cell-based
How it was run: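 Annexin/PI double staining of HT-29 cells after 24 h exposure at 1, 2 or 4 μM. Flow cytometry gated early apoptotic, late apoptotic and necrotic populations, reported as % of cells. Comparison to untreated control used two-way ANOVA followed by Tukey's post hoc analysis.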

HT-29 [11] = experiment: Induction of mitochondrial ROS generation in human HT-29 cells at 1 uM by MitoSOX red dye based flow cytometry analysis; format: functional, cell-based
How it was run: (§2)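 Mitochondrial superoxide in HT-29 cells was read with the mitochondria-localizing MitoSOX Red probe after treatment at 1, 2 or 4 μM. Flow cytometry histograms were acquired on 10,000 cells, and results were expressed as mean fluorescence intensity. Versus control, significance was tested by one-way ANOVA with Tukey's post hoc test.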

HT-29 [12] = experiment: Downregulation of TAB-182 protein expression in human HT-29 cells at 1 uM by immunostaining based confocal microscopic analysis; format: functional, cell-based
HT-29 [13] = experiment: Inhibition of APC protein expression in human HT-29 cells at 1 uM incubated for 72 hrs by Western blot analysis; format: functional, cell-based
HT-29 [14] = experiment: Inhibition of TAB-182 protein expression in human HT-29 cells at 1 uM incubated for 72 hrs by Western blot analysis; format: functional, cell-based
HT-29 [15] = experiment: Inhibition of GSK-3beta protein expression in human HT-29 cells at 1 uM incubated for 72 hrs by Western blot analysis; format: functional, cell-based
HT-29 [16] = experiment: Inhibition of beta-catenin protein expression in human HT-29 cells at 1 uM incubated for 72 hrs by Western blot analysis; format: functional, cell-based
HT-29 [17] = experiment: Inhibition of PI3K-p85 protein expression in human HT-29 cells at 1 uM incubated for 72 hrs by Western blot analysis; format: functional, cell-based
HT-29 [18] = experiment: Inhibition of AKT protein expression in human HT-29 cells at 1 uM incubated for 72 hrs by Western blot analysis; format: functional, cell-based
HT-29 [19] = experiment: Induction of cell cycle arrest in human HT-29 cells assessed as accumulation of cells at S phase at 2 uM incubated for 24 hrs by RNase/PI staining based flow cytometry analysis (reference value: 17.934 %); format: functional
HT-29 [20] = experiment: Induction of mitochondrial damage in human HT-29 cells assessed as increase in monomer formation at 2 uM incubated for 24 hrs by JC-1 staining based flow cytometry analysis; format: functional, cell-based; how it was run: as §1
HT-29 [21] = experiment: Induction of mitochondrial ROS generation in human HT-29 cells at 2 uM by MitoSOX red dye based flow cytometry analysis; format: functional, cell-based; how it was run: as §2
HT-29 [22] = experiment: Downregulation of beta-catenin protein expression in human HT-29 cells at 2 uM by immunostaining based confocal microscopic analysis; format: functional, cell-based
[23] = biological target: 182 kDa tankyrase-1-binding protein (Homo sapiens) (UniProt Q9C0C2); experiment: Inhibition of TAB-182 phosphorylation in human HT-29 cells at 2 uM incubated for 72 hrs by Western blot analysis; format: cell-based
[24] = biological target: T1, Catenin beta-1 (Homo sapiens) (UniProt P35222); experiment: Inhibition of beta-catenin phosphorylation in human HT-29 cells at 2 uM incubated for 72 hrs by Western blot analysis; format: cell-based
T1 sequence (whole entry): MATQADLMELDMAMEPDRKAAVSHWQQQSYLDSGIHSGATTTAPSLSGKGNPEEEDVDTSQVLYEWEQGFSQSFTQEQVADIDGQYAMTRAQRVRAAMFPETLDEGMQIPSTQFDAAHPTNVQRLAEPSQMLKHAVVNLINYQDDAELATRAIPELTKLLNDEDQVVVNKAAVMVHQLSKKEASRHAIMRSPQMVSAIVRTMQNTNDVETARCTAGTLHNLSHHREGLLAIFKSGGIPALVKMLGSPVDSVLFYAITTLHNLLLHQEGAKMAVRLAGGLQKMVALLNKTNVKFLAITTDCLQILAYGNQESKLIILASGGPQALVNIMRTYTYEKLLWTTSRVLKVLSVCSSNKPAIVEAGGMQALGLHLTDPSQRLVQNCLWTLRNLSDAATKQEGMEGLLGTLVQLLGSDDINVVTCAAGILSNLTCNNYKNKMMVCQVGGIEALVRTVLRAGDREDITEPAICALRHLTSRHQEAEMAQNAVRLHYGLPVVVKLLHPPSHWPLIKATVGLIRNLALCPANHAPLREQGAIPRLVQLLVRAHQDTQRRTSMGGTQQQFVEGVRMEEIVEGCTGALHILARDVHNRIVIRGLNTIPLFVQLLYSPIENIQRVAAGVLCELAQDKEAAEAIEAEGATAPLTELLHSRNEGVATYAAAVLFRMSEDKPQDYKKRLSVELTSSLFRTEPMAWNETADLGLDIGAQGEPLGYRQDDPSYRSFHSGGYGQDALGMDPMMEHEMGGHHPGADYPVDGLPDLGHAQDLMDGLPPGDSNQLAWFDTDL

[25] = biological target: Glycogen synthase kinase-3 beta (Homo sapiens) (UniProt P49841); experiment: Inhibition of GSK3beta phosphorylation in human HT-29 cells at 2 uM incubated for 72 hrs by Western blot analysis; format: cell-based
HT-29 [26] = experiment: Inhibition of phosphorylated GSK-3beta protein expression in human HT-29 cells at 2 uM incubated for 72 hrs by Western blot analysis; format: functional, cell-based
HT-29 [27] = experiment: Inhibition of pan-AKT protein expression in human HT-29 cells at 2 uM incubated for 72 hrs by Western blot analysis; format: functional, cell-based

Glycogen synthase kinase-3 beta (Homo sapiens), sequence (P49841 whole entry, looked up): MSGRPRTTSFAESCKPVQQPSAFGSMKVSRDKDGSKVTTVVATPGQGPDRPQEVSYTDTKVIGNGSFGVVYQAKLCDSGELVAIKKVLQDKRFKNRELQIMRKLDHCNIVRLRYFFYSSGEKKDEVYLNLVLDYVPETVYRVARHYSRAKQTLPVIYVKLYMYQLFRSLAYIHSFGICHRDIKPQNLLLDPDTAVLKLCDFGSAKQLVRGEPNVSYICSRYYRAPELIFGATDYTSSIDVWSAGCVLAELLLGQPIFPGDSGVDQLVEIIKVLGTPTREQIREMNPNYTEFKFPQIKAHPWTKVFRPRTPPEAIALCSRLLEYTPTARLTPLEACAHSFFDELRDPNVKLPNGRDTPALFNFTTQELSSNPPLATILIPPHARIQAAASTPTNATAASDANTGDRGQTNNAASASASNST
182 kDa tankyrase-1-binding protein (Homo sapiens), sequence (Q9C0C2 whole entry): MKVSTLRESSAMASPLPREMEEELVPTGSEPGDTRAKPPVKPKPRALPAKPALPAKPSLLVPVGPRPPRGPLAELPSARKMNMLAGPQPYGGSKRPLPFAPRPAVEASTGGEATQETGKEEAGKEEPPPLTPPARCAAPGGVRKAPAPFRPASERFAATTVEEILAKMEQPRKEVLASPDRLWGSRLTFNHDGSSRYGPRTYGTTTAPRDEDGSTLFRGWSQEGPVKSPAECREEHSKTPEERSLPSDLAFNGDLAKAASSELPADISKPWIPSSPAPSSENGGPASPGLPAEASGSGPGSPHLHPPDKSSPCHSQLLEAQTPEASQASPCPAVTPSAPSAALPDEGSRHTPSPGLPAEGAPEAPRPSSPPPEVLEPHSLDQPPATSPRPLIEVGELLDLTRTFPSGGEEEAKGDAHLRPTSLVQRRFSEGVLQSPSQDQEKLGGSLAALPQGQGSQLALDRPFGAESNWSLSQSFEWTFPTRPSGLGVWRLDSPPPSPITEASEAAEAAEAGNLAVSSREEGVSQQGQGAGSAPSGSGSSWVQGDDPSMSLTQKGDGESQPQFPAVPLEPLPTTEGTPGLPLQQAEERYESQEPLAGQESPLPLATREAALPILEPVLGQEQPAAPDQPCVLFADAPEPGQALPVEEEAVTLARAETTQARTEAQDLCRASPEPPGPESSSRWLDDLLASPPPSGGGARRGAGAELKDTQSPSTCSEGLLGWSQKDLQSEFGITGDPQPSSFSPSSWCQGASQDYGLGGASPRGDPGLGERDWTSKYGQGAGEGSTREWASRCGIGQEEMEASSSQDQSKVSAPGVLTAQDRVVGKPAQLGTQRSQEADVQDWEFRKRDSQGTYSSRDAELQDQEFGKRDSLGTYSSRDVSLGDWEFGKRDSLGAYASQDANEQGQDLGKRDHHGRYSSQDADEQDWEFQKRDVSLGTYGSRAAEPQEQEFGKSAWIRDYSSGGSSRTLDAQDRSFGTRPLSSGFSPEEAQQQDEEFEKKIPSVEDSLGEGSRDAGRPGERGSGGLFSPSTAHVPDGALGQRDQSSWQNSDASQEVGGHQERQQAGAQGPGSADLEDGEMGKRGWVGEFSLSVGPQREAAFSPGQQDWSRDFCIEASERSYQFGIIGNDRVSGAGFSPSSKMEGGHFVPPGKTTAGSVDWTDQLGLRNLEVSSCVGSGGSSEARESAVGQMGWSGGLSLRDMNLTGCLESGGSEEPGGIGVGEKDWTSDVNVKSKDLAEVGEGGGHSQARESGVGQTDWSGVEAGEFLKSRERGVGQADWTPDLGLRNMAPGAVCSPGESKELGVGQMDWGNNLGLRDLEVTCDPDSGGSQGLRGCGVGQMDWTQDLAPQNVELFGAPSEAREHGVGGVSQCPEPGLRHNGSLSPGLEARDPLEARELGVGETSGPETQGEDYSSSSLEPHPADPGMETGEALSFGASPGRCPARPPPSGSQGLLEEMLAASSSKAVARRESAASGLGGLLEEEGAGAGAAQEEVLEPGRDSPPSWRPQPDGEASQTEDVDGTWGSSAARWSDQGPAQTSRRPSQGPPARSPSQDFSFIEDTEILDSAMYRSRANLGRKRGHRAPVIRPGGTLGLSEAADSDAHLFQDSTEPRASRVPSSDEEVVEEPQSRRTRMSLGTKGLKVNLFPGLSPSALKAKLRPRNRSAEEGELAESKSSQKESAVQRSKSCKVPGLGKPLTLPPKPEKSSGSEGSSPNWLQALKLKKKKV

SMILES: COc1cccc(-n2c(SCCc3c[nH]c4ccccc34)nnc2-c2ccncc2)c1
- Activity (HT-29 [1]): 42.657%
- Activity (HT-29 [2]): 20.837%
- Activity (HT-29 [3]): Active
- inhibition (HT-29 [4]): Active
- inhibition (HT-29 [5]): Active
- inhibition (HT-29 [6]): Active
- inhibition (HT-29 [7]): Active

SMILES: COc1ccc(-n2c(SCCc3c[nH]c4ccccc34)nnc2-c2ccncc2)cc1
- Activity (HT-29 [8]): 59.672%
- Activity (HT-29 [9]): Active
- Activity (HT-29 [10]): Active
- Activity (HT-29 [11]): Active
- Activity (HT-29 [12]): Active
- inhibition (HT-29 [13]): Active
- inhibition (HT-29 [14]): Active
- inhibition (HT-29 [15]): Active
- inhibition (HT-29 [16]): Active
- inhibition (HT-29 [17]): Active
- inhibition (HT-29 [18]): Active

SMILES: Fc1ccccc1-n1c(SCCc2c[nH]c3ccccc23)nnc1-c1ccncc1
- Activity (HT-29 [19]): 7.976%
- Activity (HT-29 [20]): Active
- Activity (HT-29 [21]): Active
- Activity (HT-29 [22]): Active
- inhibition [23]: Active
- inhibition [24]: Active
- inhibition [25]: Active
- inhibition (HT-29 [26]): Active
- inhibition (HT-29 [27]): Active
